NPY-Y1 PAM-ag: potentiates or activates human NPY-Y1 receptor; NPY-Y1 expressing cells, potentiator/agonist activation; activation, % at 3.6 µM; 220,000 compounds, 0.37% hits; AID 1304; in the data active = activation above about 33%, passing the limit was not always enough;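 also: cells stimulated with NPY at EC10 then isoproterenol at EC100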
NPY-Y2 antag: blocks the human neuropeptide Y Y2 receptor | AID 793 | NPY-Y2 expressing cells, antagonist mode | 140,000 compounds, 0.99% hits | P49146 | inhibition, % at 2.7 µM; in the data active = inhibition above about 17%
Target sequence (P49146 whole entry, looked up): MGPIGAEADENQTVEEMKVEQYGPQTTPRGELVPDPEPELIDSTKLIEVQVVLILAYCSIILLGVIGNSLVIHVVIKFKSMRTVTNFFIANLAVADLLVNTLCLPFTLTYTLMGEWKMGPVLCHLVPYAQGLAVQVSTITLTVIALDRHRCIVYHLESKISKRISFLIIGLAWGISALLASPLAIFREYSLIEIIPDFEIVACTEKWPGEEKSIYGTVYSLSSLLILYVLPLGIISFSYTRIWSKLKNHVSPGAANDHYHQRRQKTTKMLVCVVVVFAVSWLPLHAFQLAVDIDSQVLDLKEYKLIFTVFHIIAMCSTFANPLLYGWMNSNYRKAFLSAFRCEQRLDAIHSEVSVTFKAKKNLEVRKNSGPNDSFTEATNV
RAM network inh: inhibitors of the yeast RAM network; S. cerevisiae dse1pr::URA3 reporter, 5-FOA growth OD615, 2 d; analog-sensitive cbk1-as2 kinase mutant strain; AID 868; 190,000 compounds, 1.8% hits; inhibition, % at 50 µM;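 active = inhibition above a set limit, 3 SD over mean compound inhibition, cut at about 8.4% in these data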;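 also: inhibition rescues growth on 5-FOA so higher OD means more RAM inhibition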
NPY2 pot ag: potentiates or activates human NPY-Y2 receptor. P49146. cells expressing NPY-Y2, potentiator/agonist read-out. activation, % at 3.6 µM. 220,000 compounds, 0.45% hits; in the data active = activation above about 27%;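 also: cells stimulated with NPY near EC25 plus isoproterenol at EC100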
WT yeast gro inh: growth inhibition of WT yeast, mitochondrial fusion screen. inhibition, % at 10 µM. mitochondrial fusion phenotypic screen, WT strain. 190,000 compounds, 2.1% hits; in the data active = inhibition above about 58%; tested in S. cerevisiae
NPY Y1 blocker: NPY-Y1 (human) receptor antagonism; HEK293-CNG Y1 cells, membrane potential fluorescence; NPY at EC95, then isoproterenol; inhibition, % at 3.6 µM; P25929; 200,000 compounds, 1% hits;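 active = inhibition above the campaign mean inhibition of all tested compounds plus 3 SD, cut at about 20% in these data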
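Test system – HEK293 Y1/CNG channel cell line · Also added – NPY agonist 25 nM, then isoproterenol 1 µM plus Ro 20-1724 25 µM · Compound dosing – one concentration, 3.6 µM, in 0.4% DMSO · Schedule – compound incubation 1 h at room temperature, readout 45 min post-stimulation · Technique – fluorescence, membrane potential probe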
Large screens that a line does not name were inactive. A selection: hits, their analogues and other compounds. The true share with any hit is near 4.9%.

COc1ccc(CNC(=O)C(c2ccc(C)cc2)N(Cc2cccs2)C(=O)c2ccc3c(c2)OCCO3)cc1 (configuration not stated)	RAM network inh 8.7
Cc1ccc(-n2cc(-c3ccccc3)c3c(N4CCOCC4)ncnc32)cc1	WT yeast gro inh 71.5 (no result: NPY-Y2 antag)
CN1CCN(c2nc(-c3ccccc3)ncc2S(=O)(=O)c2ccccc2)CC1	none (no result: NPY-Y2 antag)
CCCCCN1C=CC(=C2C(=O)c3ccccc3C2=O)C=C1	WT yeast gro inh 58.5 (no result: NPY-Y2 antag)
CC(O)c1c(OCc2ccccc2)ncnc1OCc1ccccc1 (configuration not stated)	NPY Y1 blocker 32.9
Cc1cccc(C(=O)N2CCC(=O)N(C(COCc3cccc(Cl)c3)Cc3ccccc3)CC2)c1 (configuration not stated)	none
O=C(CCN1C(=O)/C(=C/c2cccs2)SC1=S)Nc1ccccn1	none (no result: NPY-Y2 antag)
COc1ccccc1Cn1c(/C=C/c2ccccc2)nc2ccccc21	WT yeast gro inh 79
COc1ccc(N(C)S(=O)(=O)c2cccc(C(=O)Nc3cc(OC)ccc3OC)c2)cc1	none (no result: NPY-Y2 antag)
COc1ccccc1NC(=O)CC1S/C(=N/N=C2\CCCc3ccccc32)NC1=O (configuration not stated)	WT yeast gro inh 63 (no result: NPY-Y2 antag)
CCS(=O)(=O)c1ccc(-c2csc(-c3ccccc3Cl)n2)c(Cl)c1Cl	none
CN(CCC#N)c1ccc(/C=C(\C#N)c2ccccn2)cc1	none
C#CCNC(=O)C1=C[C@H](C(C)(C)C)C[C@H](OCc2ccc(CO)cc2)O1	none (no result: NPY-Y2 antag)
CC(C)(C)c1ccc(C(=O)Nc2ccc(C=C(C#N)C#N)cc2)cc1	none
CCOc1ccc(NS(=O)(=O)c2cnc(Cl)c(Cl)c2)cc1	WT yeast gro inh 71
O=C(CSc1nnc(-c2ccccc2)o1)c1ccc2c(c1)OCCO2	RAM network inh 8.4
CC(=O)N1N=C(c2ccc(C)cc2)OC1c1ccc(C(C)C)cc1 (configuration not stated)	WT yeast gro inh 69
Cc1nc2ccccc2nc1OCc1ccccc1	none
CCNC(=O)c1c(NC(C)=O)sc2c1CCCC2	none
CCn1ccnc1CN(C)Cc1cn(-c2ccc(C)cc2)nc1-c1cccc(C)c1	WT yeast gro inh 68 (no result: NPY-Y2 antag)
Cc1[nH]c2ccccc2c1C(C[N+](=O)[O-])c1ccco1 (configuration not stated)	none (no result: NPY-Y2 antag)
Cc1cccc(C2(c3cccc(C)c3)OC(=O)c3ccccc32)c1	RAM network inh 9.0
O=C(Nc1ccccc1N1CCOCC1)c1cc(F)cc(F)c1	WT yeast gro inh 74 (no result: NPY-Y2 antag)
CN(C)S(=O)(=O)c1cccc(-c2nnc(SCc3cc(Cl)cc4c3OCOC4)n2N)c1	none
COc1cc(OC)cc(C(=O)NCc2n[nH]c(=S)n2-c2ccccc2)c1	none
CN(C(=S)Nc1ccc(Oc2ccccc2)cc1)C1CCCCC1	WT yeast gro inh 67.5
CCCSc1nc2c3c(sc2c(=O)[nH]1)CC(C)(CC)OC3 (configuration not stated)	RAM network inh 8.8 (no result: NPY-Y2 antag)
O=C(CNC(=O)c1cccc(F)c1)N/N=C/c1ccc(O)c([N+](=O)[O-])c1	none
O=C(COC(=O)c1cnc(Cl)c(Cl)c1)NCCC1=CCCCC1	none (no result: NPY-Y2 antag)
Cc1nn(-c2ccccc2)c(N)c1N=Nc1ccccc1	none
Cc1ccc(-c2nc3ccccc3nc2Cl)cc1	RAM network inh 8.4 (no result: NPY-Y2 antag)
Cc1ccc(CSc2nnc(-c3ccccc3N)c(=O)[nH]2)cc1	WT yeast gro inh 63
Cn1c(C(=O)NCCC2=CCCCC2)cc2c(=O)n3ccccc3nc21	none
O=C(Nc1nc(-c2ccc3c(c2)OCCO3)cs1)c1ccc(S(=O)(=O)N2CCCCC2)cc1	none
NNC(=O)CNC(c1ccccc1)c1cc(Br)ccc1NC(=O)c1cccc(Cl)c1 (configuration not stated)	none
Cc1cc(-c2[nH]nc3c2C(c2ccsc2)C(C#N)=C(N)O3)c(C)s1 (configuration not stated)	NPY-Y2 antag 149, NPY Y1 blocker 154
CC(=O)Oc1ccc(N(C(C)=O)S(=O)(=O)c2cccs2)cc1	WT yeast gro inh 66
CCCCn1c2ccccc2c2nnc(SCC(=O)NC3=NN=C(c4ccccc4)CS3)nc21	WT yeast gro inh 60
Cc1ccc(-n2nnnc2SCCNS(=O)(=O)c2ccccc2)cc1C	RAM network inh 9.9
O=C(Nc1ccc(F)cc1)c1ccccc1Oc1ccc(C(F)(F)F)cc1[N+](=O)[O-]	WT yeast gro inh 65.8
CCOC(=O)c1c(NC(=O)c2c(Br)cnn2CC)sc(C)c1C	RAM network inh 9.1
Cc1ccc(NC(=S)N2CCC(c3ccc(C)cc3)C2)cc1 (configuration not stated)	WT yeast gro inh 75 (no result: NPY-Y2 antag)
COc1ccc(/C=C/C(=O)NCC(=O)N/N=C/c2ccc(OC)cc2)cc1	none (no result: NPY-Y2 antag)
CC(C)N=C1NN=C(c2cccs2)CS1	none (no result: NPY-Y2 antag)
CCC(C)(C)n1nnnc1C(c1cc(OC)ccc1OC)N1CCN(Cc2ccccc2)CC1 (configuration not stated)	NPY Y1 blocker 20 (no result: NPY-Y2 antag)
CC1=C(C(=O)N2CCCCC2)C(c2cccs2)C2=C(CCCC2=O)N1 (configuration not stated)	NPY-Y2 antag 22
CCOC(=O)c1sc2nc(CSc3ccccc3)nc(N3CCC(C(N)=O)CC3)c2c1C	WT yeast gro inh 71 (no result: NPY-Y2 antag)
COc1ccc(-c2ccnc(-c3ccc(OCCCF)cc3)n2)cc1	none
Cc1ccc(Cn2c(=N)n(CC(O)COc3ccccc3)c3ccccc32)cc1 (configuration not stated)	NPY-Y2 antag 33.7, NPY Y1 blocker 35.6
CC(NCCc1ccc(O)cc1)C(O)c1ccc(O)cc1 (configuration not stated)	none
Cc1cc(C)cc(-c2nnc(SCC(=O)c3ccc4c(c3)OCCO4)o2)c1	none
Cn1cccc1/C=N/NC(=O)Cc1ccccc1	none (no result: NPY-Y2 antag, RAM network inh, WT yeast gro inh, NPY Y1 blocker)
CN1/C(=C\C(=O)Nc2ccc(Cl)cc2)C(C)(C)c2ccccc21	WT yeast gro inh 79
CCOC(=O)C1=C(C)C(c2ccc(OC)cc2)NC(=S)N1 (configuration not stated)	none
O=c1cc(N2CCCCC2)c(-c2ccccc2)nn1Cc1ccccc1	WT yeast gro inh 76 (no result: NPY-Y2 antag)
O=C(CCc1ccc(S(=O)(=O)NC2CCCCC2)cc1)N(Cc1ccccc1)Cc1ccccc1	RAM network inh 11
CCCOc1ccc(/C(O)=C2/C(=O)C(=O)N(c3cc(C)on3)C2c2ccc(C(=O)OC)cc2)cc1 (configuration not stated)	RAM network inh 11
COc1ccc(C(=O)NCC(C)(C)SCc2c(C)cc(C)cc2C)cc1	RAM network inh 9.3
COC(=O)c1cc(=O)n(CCc2ccccc2F)c(=Nc2ccc(F)c(Cl)c2)s1	RAM network inh 10.0
COC(=O)C(NC(C)=O)(Nc1sc2c(c1C(N)=O)CCCC2)C(F)(F)F (configuration not stated)	none
COc1cccc(CNc2cc(CSc3ccc(Cl)cc3)nc(C)n2)c1	NPY-Y2 antag 21, NPY Y1 blocker 21
Cc1ccc(NC(=O)C(C)OC(=O)c2ccc(NS(=O)(=O)c3ccc(F)c(F)c3)cc2)cc1 (configuration not stated)	none

Bioassay records deposited in PubChem by several laboratories.
